Assay results as given in ChEMBL document CHEMBL1221380, “Structure-activity relationships of mononuclear metal-thiosemicarbazone complexes endowed with potent antiplasmodial and antiamoebic activities” (Bioorg Med Chem, 2010).
pIC50: −log10 of the molar value.

test system: not listed separately; experiment: Cytotoxicity against BALB/c mouse splenocyte by [3H]thymidine incorporation assay; assay type: cell-based; conditions: not given
In short: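 Splenocytes (5 × 10^6 per well) in DMEM with 10% FCS and 50 µg/mL gentamycin; tested at 1.1, 3.3, 11, 33 and 100 µg/mL in triplicate with 3H-thymidine (1 µCi per well), 24 h, 37 °C, 5% CO2. Value is highest non-cytotoxic concentration, i.e. reducing incorporation by under 10% versus untreated.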

Compound	highest non-cytotoxic concentration [µg/mL]
S=C(N/N=C/c1ccco1)N1CCCCCC1	> 100
S=C(N/N=C/c1ccco1)NC1CCCCC1	33
CC1CCN(C(=S)N/N=C/c2ccco2)CC1	100
CN(C(=S)N/N=C/c1ccco1)C1CCCCC1	> 100

test system: Plasmodium falciparum; experiment: Antiplasmodial activity against Plasmodium falciparum W2 after 24 hrs by [3H]hypoxanthine incorporation assay; assay type: functional, organism-based; conditions: not given
In short: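 Chloroquine-resistant, mefloquine-sensitive W2 clone grown in human O+ erythrocytes in RPMI 1640 with 10% human plasma; 1–2% parasitemia, 2.5% hematocrit. Five concentrations in 4% DMSO in hypoxanthine-free RPMI, 24 h. [3H]-hypoxanthine uptake vs untreated wells; IC50 from triplicates, mefloquine standard.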

pIC50	Compound
4.45	S=C(N/N=C/c1ccco1)N1CCCCCC1
4.69	S=C(N/N=C/c1ccco1)NC1CCCCC1
4.44	CC1CCN(C(=S)N/N=C/c2ccco2)CC1
4.66	CN(C(=S)N/N=C/c1ccco1)C1CCCCC1

Compound	pIC50
OC(c1cc(C(F)(F)F)nc2c(C(F)(F)F)cccc12)C1CCCCN1 (centres undefined) [MEFLOQUINE]	7.41

test system: Entamoeba histolytica; experiment: Antiamoebic activity against Entamoeba histolytica HM1:IMSS after 72 hrs by microplate method; assay type: functional, organism-based; conditions: HM-1:IMSS
In short: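 Trophozoites grown in TYI-S-33 medium; samples dissolved in DMSO then medium to 1 mg/mL, diluted to 0.1 mg/mL, twofold serial dilutions in plate; final DMSO ≤0.1%. 10^5 organisms/mL added, plate gassed with nitrogen 10 min, 37 °C for 72 h. OD at 490 nm; % inhibition vs log dose, linear regression for IC50. Triplicates, repeated thrice; metronidazole standard.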

pIC50	Compound
4.92	S=C(N/N=C/c1ccco1)N1CCCCCC1
4.99	S=C(N/N=C/c1ccco1)NC1CCCCC1
5.10	CC1CCN(C(=S)N/N=C/c2ccco2)CC1
5.04	CN(C(=S)N/N=C/c1ccco1)C1CCCCC1

test system: not listed separately; experiment: Inhibition of beta-hematin formation after 18 hrs by microtiter plate assay; assay type: functional; conditions: not given

Compound	IC50 [µg/mL]
CCN(CC)CCCC(C)Nc1ccnc2cc(Cl)ccc12.O=P(O)(O)O.O=P(O)(O)O (centres undefined) [CHLOROQUINE PHOSPHATE]	1.3
